These results are taken from PubChem BioAssay AID1617 (Sanford-Burnham Center for Chemical Genomics, 2009).

The structures appear in SMILES notation. Activity calls are given as the source filed them.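 The calls were made as follows: active = compound at least 90% bound to plasma protein at 1 µM; inactive = the rest.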

For this series, the system named is human plasma protein binding, RED dialysis, LC/MS/MS. As to the kind of experiment: human plasma protein binding, late-stage follow-up, ADME assay, biochemical, rapid equilibrium dialysis, LC/MS/MS (AID 1617). Conditions: stronger effect = higher value. The method in brief: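 Material: spiked plasma, equilibrium dialysis; buffer or medium: Isotonic PBS, pH 7.4; compound dosing: two single doses, 1 and 10 µM final, 0.1% DMSO; timing: 4 h dialysis, 37 °C, shaken; technique: LC/MS/MS of matrix-matched buffer-side and plasma-side aliquots; read-out basis: percent bound, 100 minus free percentage from buffer-to-plasma concentration ratio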
Background: Equilibrium dialysis compares concentrations on both sides of a semipermeable membrane.

For the compound `Cc1cc(OCC(=O)Nc2ncn[nH]2)ccc1Cl`, the plasma protein bound reads like this: (at 1 µM) 27.9% (inactive); (percent bound, at 10 µM) 16.8%.
